Test results from PMC9328826 (Journal of Food and Drug Analysis, 2016).

Experiments:
[1] = WST-8 cytotoxicity assay on NIH/3T3 cells; type: cell-based; conditions: mouse, NIH/3T3 embryonic fibroblast cells
Procedure, shortened: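 NIH/3T3 cells, cultured in HEPES-buffered E-MEM with 10% FBS at 37°C, 5% CO2, seeded at 2 × 10^3 cells/well. Exposed to test compound at 0.5–10 μM for 24 and 48 hours at 37°C, with 0.1% DMSO for control and cell-free blank. WST-8 added for 4 hours, then OD read at 450 nm. Viability given as % of control (n = 3); IC50 fitted from dose-response curve by Hill slope.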

caspase-9 = assay: Caspase-9 activity, FAM-LEHD-FMK fluorescence probe; type: cell-based, human; conditions: HeLa, 24 hours; Compound 1 at 3 μM
Procedure, shortened: (§1)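 HeLa cells grown in E-MEM with 4.2 mM HEPES, 10% FBS, penicillin/streptomycin, 37°C, 5% CO2. 3 × 10^6 cells exposed to test compound at 3 μM for 24 hours, harvested, labelled 1 hour at 37°C with FAM-FLICA probe (DEVD-FMK caspase-3/7, LETD-FMK caspase-8, LEHD-FMK caspase-9), washed. Fluorescence at ex 485/em 530 nm on a plate reader, given as n-fold over control. Mean ± SD; Duncan test.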

[2] = test system: mitochondria membrane potential of HeLa cells; assay: JC-1 assay of mitochondria membrane potential; type: cell-based, human; conditions: 10 μM, 48 hours, untreated cells 294
Procedure, shortened: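 5 × 10^5 HeLa cells exposed to test compound at 3 μM for 24 and 48 hours, or to a reference drug at 10 μM. Stained with JC-1 for 30 minutes at 37°C, then washed. Green signal read at ex 485/em 530 nm on a plate reader. Red fluorescence (ex 520/em 595 nm) imaged by microscopy at ×400, with intensity quantified from the images. Mean ± SD; Duncan test.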

caspase-3/7 = assay: Caspase-3/7 activity, FAM-DEVD-FMK fluorescence probe; type: cell-based, human; conditions: HeLa, 24 hours; Compound 1 at 3 μM
Procedure, shortened: as §1

caspase-8 = assay: Caspase-8 activity, FAM-LETD-FMK fluorescence probe; type: cell-based, human; conditions: HeLa, 24 hours; Compound 1 at 3 μM
Procedure, shortened: as §1

HT-29 cell line = conditions: read-out: IC50, cytotoxic activity on HT-29 cell line; 72 hours ref 19; cited from earlier work
K562/ADM cell line = conditions: read-out: IC50, cytotoxic activity on K562/ADM cell line; 72 hours ref 11; cited from earlier work

Row | Compound | IC50 at 24 h [1] | IC50 at 48 h [1] | also measured
1 | CC(=O)O[C@H]1C(=O)[C@@]2(C)[C@H]([C@H](OC(=O)c3ccccc3)[C@]3(O)C[C@H](OC(=O)[C@H](O)[C@@H](NC(=O)c4ccccc4)c4ccccc4)C(C)=C1C3(C)C)[C@]1(OC(C)=O)CO[C@@H]1C[C@@H]2O [Taxol] | 390 nM | 120 nM | 
2 | COc1cc([C@@H]2c3cc4c(cc3[C@@H](O[C@@H]3O[C@@H]5CO[C@@H](C)O[C@H]5[C@H](O)[C@H]3O)[C@H]3COC(=O)[C@H]23)OCO4)cc(OC)c1O [Etoposide] | 7430 nM | 820 nM | increase of caspase-9 activity against control (caspase-9): 3.96 fold; red fluorescence intensity (RFI), JC-1 [2]: 17.56; increase of caspase-3/7 activity against control (caspase-3/7): 3.88 fold; increase of caspase-8 activity against control (caspase-8): 3.18 fold
3 | C=C1C(=O)O[C@@H]2/C=C(\C)CC/C=C(/C(=O)OC)[C@H](OC(C)=O)[C@@H](OC(=O)[C@]3(C)O[C@@H]3C)[C@@H]12 [Compound 4, Uvedalin] | 5290 nM | 2660 nM | increase of caspase-9 activity against control (caspase-9): 3.17 fold; increase of caspase-3/7 activity against control (caspase-3/7): 2.34 fold; increase of caspase-8 activity against control (caspase-8): 1.47 fold
4 | rufescenolide C |  |  | IC50 (HT-29 cell line): 150 nM
5 | C=C1CC[C@H]2C(OC(=O)[C@@H]2C)[C@H]2[C@@H]1CC(=O)[C@@H]2CC=C1CC[C@H]2C(=C)[C@H](O)C[C@@H]3[C@H](OC(=O)[C@H]3C)[C@@H]12 (stereo partly drawn) [biguaiascorzolide A] |  |  | IC50 (K562/ADM cell line): 39800 nM
6 | C=C1C(=O)O[C@H]2[C@H]1[C@H](OC(=O)[C@@]1(C)O[C@H]1C)[C@@H](OC(C)=O)/C(C(=O)OC)=C\CC[C@@]1(C)O[C@H]21 [Compound 3, Enhydrin] | 2700 nM | 1530 nM | 
7 | CO[C@@]12[C@H](COC(N)=O)C3=C(C(=O)C(C)=C(N)C3=O)N1C[C@@H]1N[C@@H]12 [Mitomycin C] | 4430 nM | 1260 nM | 
8 | C=C1C(=O)O[C@H]2[C@H]1CC/C(C)=C/CC[C@@]1(C)O[C@@H]21 [Parthenolide] | 12300 nM | 8950 nM | 
